Assay results from ChEMBL document CHEMBL1649124, “Genetic variability among ampC genes from acinetobacter genomic species 3” (Antimicrob Agents Chemother, 2009).
≈ marks a conversion by molar mass, not a printed value.

How the values were obtained:
Format in all cases: functional
[1] = system: Acinetobacter pittii; test: Antibacterial activity against Acinetobacter genomosp. 3 isolate 128 by Etest method
How it was run: (§1)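 MICs for AG3 clinical isolates were read by Etest following the manufacturer's instructions. Isolates were stored at –80°C in 10% Brucella glycerol broth before testing.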

[2] = system: Acinetobacter pittii; test: Antibacterial activity against Acinetobacter genomosp. 3 isolate 67 by Etest method in presence of efflux pump inhibitor CCCP
[3] = system: Acinetobacter pittii; test: Antibacterial activity against Acinetobacter genomosp. 3 isolate 21 by Etest method; how it was run: as §1
[4] = system: Acinetobacter pittii; test: Antibacterial activity against Acinetobacter genomosp. 3 isolate 243 by Etest method in presence of cloxacillin and efflux pump inhibitor CCCP
[5] = system: Acinetobacter pittii; test: Antibacterial activity against Acinetobacter genomosp. 3 isolate 56 by Etest method in presence of cloxacillin and efflux pump inhibitor PAN
[6] = system: Acinetobacter pittii; test: Antibacterial activity against Acinetobacter genomosp. 3 isolate 56 by Etest method in presence of cloxacillin and efflux pump inhibitor CCCP
[7] = system: Acinetobacter pittii; test: Antibacterial activity against Acinetobacter genomosp. 3 isolate 21 by Etest method in presence of cloxacillin and efflux pump inhibitor CCCP
[8] = system: Acinetobacter pittii; test: Antibacterial activity against Acinetobacter genomosp. 3 isolate 103 by Etest method in presence of cloxacillin and efflux pump inhibitor CCCP
[9] = system: Acinetobacter pittii; test: Antibacterial activity against Acinetobacter genomosp. 3 isolate 65 by Etest method in presence of cloxacillin and efflux pump inhibitor PAN
[10] = system: Acinetobacter pittii; test: Antibacterial activity against Acinetobacter genomosp. 3 isolate 14 by Etest method; how it was run: as §1
[11] = system: Acinetobacter pittii; test: Antibacterial activity against Acinetobacter genomosp. 3 isolate 20 by Etest method in presence of cloxacillin and efflux pump inhibitor CCCP
[12] = system: Acinetobacter pittii; test: Antibacterial activity against Acinetobacter genomosp. 3 isolate 20 by Etest method in presence of cloxacillin; how it was run: as §1
[13] = system: Acinetobacter pittii; test: Antibacterial activity against Acinetobacter genomosp. 3 isolate 109 by Etest method in presence of cloxacillin and efflux pump inhibitor CCCP
[14] = system: Escherichia coli; test: Antibacterial activity against Escherichia coli DH5alpha carrying ampC gene of Acinetobacter genomosp. 3 isolate 20 by Etest method
How it was run: (§2)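 E. coli DH5α expressing the AG3 isolate ampC gene, PCR-amplified (high-fidelity system, 28 cycles) and cloned into BamHI/HindIII sites of pBGS18 (kanamycin marker) under the CTX-M-14 β-lactamase promoter. Grown at 37°C in LB, with kanamycin 50 µg/ml when needed. β-Lactam MICs determined by Etest per the manufacturer's instructions.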

[15] = system: Escherichia coli; test: Antibacterial activity against Escherichia coli DH5alpha carrying ampC gene of Acinetobacter genomosp. 3 isolate 103 by Etest method; how it was run: as §2
[16] = system: Acinetobacter pittii; test: Antibacterial activity against Acinetobacter genomosp. 3 isolate 90 by Etest method in presence of cloxacillin and efflux pump inhibitor CCCP
[17] = system: Acinetobacter pittii; test: Antibacterial activity against Acinetobacter genomosp. 3 isolate 128 by Etest method in presence of cloxacillin and efflux pump inhibitor PAN
[18] = system: Acinetobacter pittii; test: Antibacterial activity against Acinetobacter genomosp. 3 isolate 90 by Etest method in presence of cloxacillin and efflux pump inhibitor PAN
[19] = system: Acinetobacter pittii; test: Antibacterial activity against Acinetobacter genomosp. 3 isolate 90 by Etest method in presence of efflux pump inhibitor PAN
[20] = system: Acinetobacter pittii; test: Antibacterial activity against Acinetobacter genomosp. 3 isolate 52 by Etest method of efflux pump inhibitor CCCP
[21] = system: Acinetobacter pittii; test: Antibacterial activity against Acinetobacter genomosp. 3 isolate 20 by Etest method; how it was run: as §1
[22] = system: Acinetobacter pittii; test: Antibacterial activity against Acinetobacter genomosp. 3 isolate 103 by Etest method in presence of cloxacillin; how it was run: as §1
[23] = system: Escherichia coli; test: Antibacterial activity against Escherichia coli DH5alpha carrying ampC gene of Acinetobacter genomosp. 3 isolate 69 by Etest method; how it was run: as §2
[24] = system: Acinetobacter pittii; test: Antibacterial activity against Acinetobacter genomosp. 3 isolate 60 by Etest method in presence of cloxacillin and efflux pump inhibitor PAN
[25] = system: Acinetobacter pittii; test: Antibacterial activity against Acinetobacter genomosp. 3 isolate 128 by Etest method in presence of efflux pump inhibitor CCCP
[26] = system: Acinetobacter pittii; test: Antibacterial activity against Acinetobacter genomosp. 3 isolate 56 by Etest method in presence of efflux pump inhibitor CCCP
[27] = system: Acinetobacter pittii; test: Antibacterial activity against Acinetobacter genomosp. 3 isolate 60 by Etest method in presence of cloxacillin and efflux pump inhibitor CCCP
[28] = system: Acinetobacter pittii; test: Antibacterial activity against Acinetobacter genomosp. 3 isolate 243 by Etest method in presence of cloxacillin; how it was run: as §1
[29] = system: Acinetobacter pittii; test: Antibacterial activity against Acinetobacter genomosp. 3 isolate 90 by Etest method; how it was run: as §1
[30] = system: Acinetobacter pittii; test: Antibacterial activity against Acinetobacter genomosp. 3 isolate 60 by Etest method in presence of efflux pump inhibitor CCCP
[31] = system: Acinetobacter pittii; test: Antibacterial activity against Acinetobacter genomosp. 3 isolate 128 by Etest method in presence of cloxacillin; how it was run: as §1
[32] = system: Acinetobacter pittii; test: Antibacterial activity against Acinetobacter genomosp. 3 isolate 52 by Etest method in presence of cloxacillin; how it was run: as §1
[33] = system: Acinetobacter pittii; test: Antibacterial activity against Acinetobacter genomosp. 3 isolate 65 by Etest method in presence of efflux pump inhibitor CCCP
[34] = system: Acinetobacter pittii; test: Antibacterial activity against Acinetobacter genomosp. 3 isolate 14 by Etest method in presence of cloxacillin; how it was run: as §1
[35] = system: Acinetobacter pittii; test: Antibacterial activity against Acinetobacter genomosp. 3 isolate 56 by Etest method; how it was run: as §1
[36] = system: Escherichia coli; test: Antibacterial activity against Escherichia coli DH5alpha by Etest method
How it was run: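 E. coli DH5α host strain, grown at 37°C in LB medium. MICs of β-lactams determined by Etest following the manufacturer's instructions.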

[37] = system: Acinetobacter pittii; test: Antibacterial activity against Acinetobacter genomosp. 3 isolate 60 by Etest method in presence of cloxacillin; how it was run: as §1
[38] = system: Acinetobacter pittii; test: Antibacterial activity against Acinetobacter genomosp. 3 isolate 195 by Etest method in presence of cloxacillin and efflux pump inhibitor PAN
[39] = system: Acinetobacter pittii; test: Antibacterial activity against Acinetobacter genomosp. 3 isolate 243 by Etest method in presence of efflux pump inhibitor CCCP
[40] = system: Acinetobacter pittii; test: Antibacterial activity against Acinetobacter genomosp. 3 isolate 243 by Etest method in presence of cloxacillin and efflux pump inhibitor PAN
[41] = system: Escherichia coli; test: Antibacterial activity against Escherichia coli DH5alpha carrying ampC gene of Acinetobacter genomosp. 3 isolate 14 by Etest method; how it was run: as §2
[42] = system: Acinetobacter pittii; test: Antibacterial activity against Acinetobacter genomosp. 3 isolate 109 by Etest method in presence of efflux pump inhibitor CCCP
[43] = system: Escherichia coli; test: Antibacterial activity against Escherichia coli DH5alpha carrying ampC gene of Acinetobacter genomosp. 3 isolate 56 by Etest method; how it was run: as §2
[44] = system: Acinetobacter pittii; test: Antibacterial activity against Acinetobacter genomosp. 3 isolate 90 by Etest method in presence of cloxacillin; how it was run: as §1
[45] = system: Acinetobacter pittii; test: Antibacterial activity against Acinetobacter genomosp. 3 isolate 65 by Etest method in presence of efflux pump inhibitor PAN
[46] = system: Acinetobacter pittii; test: Antibacterial activity against Acinetobacter genomosp. 3 isolate 21 by Etest method in presence of cloxacillin; how it was run: as §1
[47] = system: Acinetobacter pittii; test: Antibacterial activity against Acinetobacter genomosp. 3 isolate 20 by Etest method in presence of efflux pump inhibitor PAN
[48] = system: Acinetobacter pittii; test: Antibacterial activity against Acinetobacter genomosp. 3 isolate 109 by Etest method in presence of cloxacillin; how it was run: as §1
[49] = system: Acinetobacter pittii; test: Antibacterial activity against Acinetobacter genomosp. 3 isolate 109 by Etest method in presence of efflux pump inhibitor PAN

CC(=O)OCC1=C(C(=O)O)N2C(=O)[C@@H](NC(=O)Cc3cccs3)[C@H]2SC1 [CEPHALOTHIN]
MIC [1]: > 256 µg/mL | MIC [2]: 192 µg/mL | MIC [3]: > 256 µg/mL | MIC [4]: 12 µg/mL | MIC [5]: > 256 µg/mL | MIC [6]: 16 µg/mL | MIC [7]: 48 µg/mL | MIC [8]: 24 µg/mL | MIC [9]: 128 µg/mL | MIC [10]: > 256 µg/mL | MIC [11]: 24 µg/mL | MIC [12]: > 256 µg/mL | MIC [13]: 24 µg/mL | MIC [14]: > 256 µg/mL | MIC [15]: > 256 µg/mL | MIC [16]: 24 µg/mL | MIC [17]: 48 µg/mL | MIC [18]: 64 µg/mL | MIC [19]: > 256 µg/mL | MIC [20]: > 256 µg/mL | MIC [21]: > 256 µg/mL | MIC [22]: 192 µg/mL | MIC [23]: > 256 µg/mL | MIC [24]: > 256 µg/mL | MIC [25]: > 256 µg/mL | MIC [26]: 96 µg/mL | MIC [27]: 28 µg/mL | MIC [28]: 192 µg/mL | MIC [29]: > 256 µg/mL | MIC [30]: > 256 µg/mL | MIC [31]: 48 µg/mL | MIC [32]: > 256 µg/mL | MIC [33]: 128 µg/mL | MIC [34]: 128 µg/mL | MIC [35]: > 256 µg/mL | MIC [36]: 3 µg/mL (≈ 7.57 µM) | MIC [37]: > 256 µg/mL | MIC [38]: > 256 µg/mL | MIC [39]: > 256 µg/mL | MIC [40]: 192 µg/mL | MIC [41]: > 256 µg/mL | MIC [42]: > 256 µg/mL | MIC [43]: > 256 µg/mL | MIC [44]: 192 µg/mL | MIC [45]: > 256 µg/mL | MIC [46]: > 256 µg/mL | MIC [47]: > 256 µg/mL | MIC [48]: 128 µg/mL | MIC [49]: > 256 µg/mL

C[C@@H](O)[C@H]1C(=O)N2C(C(=O)O)=C(S[C@@H]3CN[C@H](C(=O)N(C)C)C3)[C@H](C)[C@H]12 [MEROPENEM]
MIC [1]: 0.19 µg/mL (≈ 0.495 µM) | MIC [2]: 0.25 µg/mL | MIC [3]: 1 µg/mL (≈ 2.61 µM) | MIC [4]: 0.094 µg/mL | MIC [5]: 0.38 µg/mL | MIC [6]: 0.125 µg/mL | MIC [7]: 0.25 µg/mL | MIC [8]: 1 µg/mL | MIC [9]: 0.38 µg/mL | MIC [10]: 0.5 µg/mL (≈ 1.3 µM) | MIC [11]: 1.5 µg/mL | MIC [12]: 3 µg/mL | MIC [13]: 0.19 µg/mL | MIC [14]: 0.023 µg/mL (≈ 0.06 µM) | MIC [15]: 0.023 µg/mL (≈ 0.06 µM) | MIC [16]: 0.38 µg/mL | MIC [17]: 0.19 µg/mL | MIC [18]: 0.25 µg/mL | MIC [19]: 0.38 µg/mL | MIC [20]: 0.38 µg/mL (≈ 0.991 µM) | MIC [21]: 6 µg/mL (≈ 15.6 µM) | MIC [22]: 1.5 µg/mL | MIC [23]: 0.023 µg/mL (≈ 0.06 µM) | MIC [24]: 0.75 µg/mL | MIC [25]: 0.19 µg/mL | MIC [26]: 0.25 µg/mL | MIC [27]: 0.25 µg/mL | MIC [28]: 0.125 µg/mL | MIC [29]: 0.75 µg/mL (≈ 1.96 µM) | MIC [30]: 0.5 µg/mL | MIC [31]: 0.25 µg/mL | MIC [32]: 0.19 µg/mL | MIC [33]: 0.25 µg/mL | MIC [34]: 0.25 µg/mL | MIC [35]: 0.38 µg/mL (≈ 0.991 µM) | MIC [36]: 0.008 µg/mL (≈ 0.0209 µM) | MIC [37]: 0.75 µg/mL | MIC [38]: 1 µg/mL | MIC [39]: 0.25 µg/mL | MIC [40]: 0.19 µg/mL | MIC [41]: 0.023 µg/mL (≈ 0.06 µM) | MIC [42]: 0.25 µg/mL | MIC [43]: 0.023 µg/mL (≈ 0.06 µM) | MIC [44]: 1 µg/mL | MIC [45]: 0.25 µg/mL | MIC [46]: 0.5 µg/mL | MIC [47]: 3 µg/mL | MIC [48]: 0.25 µg/mL | MIC [49]: 0.25 µg/mL
